Experiments:
PLCδ1-PH domain [1] = target: T1, PLCδ1-PH domain (Rattus norvegicus, UniProt P10688); assay: Competitive surface plasmon resonance assay, PI; type: binding; settings: for inhibition at 5 µM: pH 7.4, read-out: Relative inhibitory activity (%), PI(4,5)P2/PLCδ1-PH
T1 sequence (P10688 1-131): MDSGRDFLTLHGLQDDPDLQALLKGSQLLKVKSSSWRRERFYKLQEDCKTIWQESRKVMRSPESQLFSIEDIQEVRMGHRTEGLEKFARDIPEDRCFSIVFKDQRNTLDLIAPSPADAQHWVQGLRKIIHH
Summary of the method: (§1)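 L1 chip, 25 °C, 20 mM HEPES pH 7.4, 0.16 M KCl, 30 µL/min. Active surface PC/PE/PS/PIP (57:20:20:3): PI(4,5)P2 for rat PLCδ1-PH (1-131), PI(3,4,5)P3 for human AKT1-PH (1-121) and mouse GRP1-PH (1-127), PI(3,4)P2 for human TAPP1-PH (180-305). BSA-blocked PC/PE/PS reference. Domain (500 nM) preincubated 30 min with compound (0–20 or 0–200 µM). % inhibition from RU at 180 s; IC50 by Langmuir fit; triplicates.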

AKT1-PH domain [2] = target: T2, AKT1-PH domain (Homo sapiens, UniProt P31749); assay: Liposome pull-down assay, PI; type: binding; settings: protein 50 μM; compound 100 μM; PC/PE/PS/PI(3,4,5)P3 (57:20:20:3)
Summary of the method: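 Human AKT1-PH (1-121) is incubated 30 min with 40 µg sucrose-loaded, sonicated/extruded vesicles (± compound) in 20 mM Tris pH 7.4, 100 mM KCl, 5 mM MgCl2, 0.3 mg/mL BSA. Vesicles were pelleted beforehand at 100,000g, 4 °C. Bound and free protein are separated at 100,000g, 30 min, 4 °C. Supernatant and pellet are run on Coomassie-stained SDS-PAGE.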

PLCδ1-PH domain [3] = target: T1, PLCδ1-PH domain; assay: Liposome pull-down assay, PI; type: binding; settings: protein 50 μM; compound 100 μM; PC/PE/PS/PI(4,5)P2 (57:20:20:3)
Summary of the method: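 Sucrose-loaded PC/PE/PS/PI(4,5)P₂ vesicles made by sonication and extrusion, pelleted at 100,000g, and resuspended in 20 mM Tris pH 7.4 with 100 mM KCl and 5 mM MgCl₂. Rat PLCδ1-PH domain incubated with vesicles (40 µg in 100 µL) for 30 min with 0.3 mg/mL BSA, with or without test compound; PC/PE/PS vesicles as control. Spun at 100,000g for 30 min at 4 °C; supernatant and pellet run on Coomassie-stained SDS-PAGE.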

PLCδ1-PH domain [4] = target: T1, PLCδ1-PH domain; assay: Circular dichroism of PLCδ1-PH domain with compounds; settings: PLCδ1-PH 1 μM; 10 mM phosphate, 10 mM NaCl, pH 7.2
Summary of the method: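 Rat PLCδ1-PH domain (residues 1-131, expressed in E. coli BL21-DE3) is scanned by far-UV CD from 190 to 245 nm, alone and with test compounds present.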

PLCδ1-PH domain [5] = target: T1, PLCδ1-PH domain; assay: Isothermal titration calorimetry, PLCδ1-PH domain; type: binding; settings: 25 °C; 20 mM HEPES pH 7.4, 0.16 M KCl
Summary of the method: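 Rat PLCδ1-PH domain (residues 1–131, E. coli BL21-DE3) at 200 μM, dialysed into 20 mM HEPES pH 7.4 with 0.16 M KCl. Titrated at 25 °C, 500 rpm, with 20 × 2 µL injections at 2.0 min intervals of test compound (2 mM) dissolved in the final dialysate. ΔG derived as ΔH − TΔS.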

AKT1-PH domain [6] = target: T2, AKT1-PH domain; assay: Isothermal titration calorimetry, AKT1-PH domain; type: binding; settings: 25 °C
Summary of the method: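 Human AKT1-PH domain (residues 1–121, E. coli BL21-DE3) in the sample cell at 25 °C, 500 rpm. Titrated with 20 × 2 µL injections of test compound (2 mM) at 2.0 min intervals. ΔG derived as ΔH − TΔS.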

PLCδ1-PH domain [7] = target: T1, PLCδ1-PH domain; assay: Competitive protein-to-membrane FRET displacement assay; type: binding
Summary of the method: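 Rat PLCδ1-PH (1-131) is prebound to excess PC/PE/PS/dPE/PI(4,5)P2 (56:20:20:1:3) vesicles (100 µM total lipid) in 20 mM Tris pH 7.4, 0.16 M NaCl, at room temperature. Compound is titrated 0–70 µM. Protein-to-membrane FRET is read at ex 280/em 505 nm, corrected for PC/PE/PS/dPE (59:20:20:1) vesicles, dilution and dPE background. Apparent KI comes from a nonlinear least-squares fit.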

GRP1-PH domain = target: T3, GRP1-PH domain (Mus musculus, UniProt O08967); assay: Competitive surface plasmon resonance assay, PI; type: binding; settings: for inhibition at 5 µM: read-out: Relative inhibitory activity (%), PI(3,4,5)P3/GRP1-PH
T3 sequence (O08967 264-380 limits assumed): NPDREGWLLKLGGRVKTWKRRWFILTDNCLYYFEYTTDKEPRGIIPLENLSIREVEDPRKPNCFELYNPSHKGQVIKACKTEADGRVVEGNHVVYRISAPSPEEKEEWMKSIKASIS
Summary of the method: as §1

AKT1-PH domain [8] = target: T2, AKT1-PH domain; assay: Competitive surface plasmon resonance assay, PI; type: binding; settings: for inhibition at 5 µM: read-out: Relative inhibitory activity (%), PI(3,4,5)P3/AKT1-PH
Summary of the method: as §1

TAPP1-PH domain = TAPP1-PH domain (Homo sapiens, UniProt Q9HB21); assay: Competitive surface plasmon resonance assay, PI; type: binding; settings: for inhibition at 5 µM: read-out: Relative inhibitory activity (%), PI(3,4)P2/TAPP1-PH
Summary of the method: as §1

[9] = test system: GFP-tagged PLCδ1-PH domain in A549 cells; assay: Cellular translocation of GFP-tagged PLCδ1-PH domain; type: cell-based, Human; settings: 0–100 μM, 30 min
Summary of the method: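 A549 cells grown on coverslips in RPMI-1640 with 10% heat-inactivated FBS and penicillin/streptomycin at 37 °C, 5% CO₂. Transfected 24 h after seeding with GFP-PLCδ1-PH using polyethylenimine in Opti-MEM, then returned to complete medium after 24 h. Cells washed into serum-free medium and exposed to test compound (5–100 µM; DMSO <5%) for 30 min. PBS-washed, fixed in 4% paraformaldehyde for 15 min, and imaged by confocal at 488 nm excitation.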

TAPP1-PH domain, sequence (Q9HB21 180-305): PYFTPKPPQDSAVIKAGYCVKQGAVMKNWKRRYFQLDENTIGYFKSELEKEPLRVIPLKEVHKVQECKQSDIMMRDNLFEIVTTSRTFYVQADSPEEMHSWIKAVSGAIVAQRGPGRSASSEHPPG
T2 sequence (P31749 1-121): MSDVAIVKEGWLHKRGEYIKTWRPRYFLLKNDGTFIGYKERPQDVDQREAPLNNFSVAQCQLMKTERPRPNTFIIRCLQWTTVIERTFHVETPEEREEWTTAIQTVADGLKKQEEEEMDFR

Effect on PLCδ1-PH domain binding to PC/PE/PS/PI(4,5)P2 liposome (PLCδ1-PH domain [1]; competitive SPR, negative control, data not shown) | Inhibition of PI(3,4,5)P3/AKT1-PH domain interaction (SDS-PAGE) (AKT1-PH domain [2]) | IC50 (PLCδ1-PH domain [1]) [µM] | inhibition at 5 µM (PLCδ1-PH domain [1]) [%] | Change in secondary structural pattern of PLCδ1-PH domain (far UV-CD) (PLCδ1-PH domain [4]) | Ki (PLCδ1-PH domain [7]) [µM] | IC50 (GRP1-PH domain) [µM] | inhibition at 5 µM (GRP1-PH domain) [%] | IC50 (AKT1-PH domain [8]) [µM] | inhibition at 5 µM (AKT1-PH domain [8]) [%] | IC50 (TAPP1-PH domain) [µM] | inhibition at 5 µM (TAPP1-PH domain) [%] | SMILES | Inhibition of PLCδ1-PH domain binding to PI(4,5)P2 containing liposomes (SDS-PAGE) (PLCδ1-PH domain [3]) | ITC titration behaviour with PLCδ1-PH domain (PLCδ1-PH domain [5]) | ITC titration behaviour with AKT1-PH domain (AKT1-PH domain [6]) | Displacement of PLCδ1-PH domain from plasma membrane (confocal images) [9]
did not affect |  |  |  |  |  |  |  |  |  |  |  | Cn1cc(CO)nn1 [(1-methyl-1H-1,2,3-triazol-4-yl)methanol, reference compound] |  |  |  | 
 | more strongly than compound CIP-4 | 0.113 ± 0.007 | 83 ± 4 | almost no change | 60.4 | 0.145 ± 0.011 | 56 ± 3 | 0.175 ± 0.021 | 44 ± 2 | 0.647 ± 0.033 | 18 ± 2 | O=[N+]([O-])c1ccc(Cn2cc(CO)nn2)cc1 [CIP-1] | not that efficient in displacing the PLCδ1-PH domain | exothermic reaction with one-step binding mechanism | exothermic reaction with two-step binding mechanism | extent of displacement of PLCδ1-PH domain from PM is lowered
 |  | 0.159 ± 0.011 | 62 ± 3 |  |  | 0.216 ± 0.009 | 58 ± 5 | 0.315 ± 0.032 | 55 ± 2 | 0.106 ± 0.008 | 41 ± 4 | OCc1cn(Cc2ccccc2)nn1 [CIP-2] |  |  |  | 
 |  |  |  |  |  |  |  |  | 4 ± 1 |  |  | CCOC(=O)Cn1cc(CO)nn1 [CIP-3] |  |  |  | 
